From article PMC3728731 (Chemmedchem, 2013) come the findings set out here.

Where “and” joins values, the source holds several entries; their conditions need not be identical. Equal values may be shown once.

Assay [1] concerns the target T1, TbGSK3 (Trypanosoma brucei brucei, UniProt Q388M1).
T1 sequence (Q388M1 1-352): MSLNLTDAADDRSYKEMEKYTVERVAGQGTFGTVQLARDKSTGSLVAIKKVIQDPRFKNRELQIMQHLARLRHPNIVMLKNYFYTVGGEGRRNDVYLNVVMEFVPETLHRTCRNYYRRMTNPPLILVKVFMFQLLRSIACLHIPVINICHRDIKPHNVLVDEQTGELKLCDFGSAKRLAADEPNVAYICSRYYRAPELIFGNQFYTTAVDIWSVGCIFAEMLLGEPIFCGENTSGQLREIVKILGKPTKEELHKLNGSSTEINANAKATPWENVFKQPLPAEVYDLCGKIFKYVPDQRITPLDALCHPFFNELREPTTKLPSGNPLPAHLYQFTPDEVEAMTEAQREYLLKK
As to the kind of experiment: Mechanism of inhibition of TbGSK3. It is filed as biochemical. Particulars: for mechanism of inhibition: versus ATP, saturating GSP2. A digest of the protocol: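 Rates (CPM) measured at 10 test-compound concentrations × four ATP concentrations, GSP2 phosphopeptide saturating. Lineweaver–Burk plots examined for competitive, mixed or uncompetitive patterns; apparent K_i calculated.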

For assay [2], the target named is T1, TbGSK3. As to the kind of experiment: TbGSK3 radiometric Flashplate potency assay. The assay is classed as biochemical. To be noted: for IC50: IC50 TbGSK3, Flashplate, 1 μM ATP (<KM); for fold less active than 8 against TbGSK3: compared with compound 8. A digest of the protocol: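 Radiometric streptavidin Flashplate capture of biotinylated phosphoproduct. MBP-fused short TbGSK3 (2.5 nM), 1 μM biotinylated GSP2, 1 μM ATP plus 3.7 KBq [γ-³³P]ATP/well. 10-point titration, 30 μM–0.3 nM final, 1% DMSO. IC50 by four-parameter fit; ligand efficiency = [−RT ln(IC50)]/heavy-atom count.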

The target of assay [3] is HsGSK3β (Homo sapiens, UniProt P49841). As to the kind of experiment: HsGSK3β radiometric Flashplate assay. It is filed as biochemical.
For assay [4], the target named is GSK3 (Homo sapiens, UniProt P49841). As to the kind of experiment: Mammalian kinase selectivity panel. The assay is classed as biochemical. To be noted: read-out: inhibition of GSK3. A digest of the protocol: (§1)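 Run by the University of Dundee DSTT mammalian panel, which then held 76 kinases. Test compound screened in duplicate at 10 μM. Each kinase assayed with ATP below its apparent K_M for ATP.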

The test system of assay [5] is MRC5 (human lung fibroblast) cells. As to the kind of experiment: MRC5 proliferation assay. The assay is classed as cell-based. Particulars: T. brucei versus MRC5. A digest of the protocol:
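MRC5 human lung fibroblasts, 2×10³ cells/well, grown in MEM with 10% foetal bovine serum. Test compound from 50 μM to 0.5 nM. Incubated 69 h at 37 °C, 5% CO₂. Resazurin added (50 μM final), then a further 4 h under the same conditions. Read by fluorescence.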

Assay [6] deals with CDK2-Cyclin A (Homo sapiens, UniProt P24941). As to the kind of experiment: Mammalian kinase selectivity panel. The assay is classed as biochemical. To be noted: read-out: inhibition of CDK2. A digest of the protocol:
as §1

Assay [7] addresses 76 mammalian kinases. As to the kind of experiment: Mammalian kinase selectivity panel, whole panel. The assay is classed as biochemical. Particulars: 10 μM.

Sequence of HsGSK3β (P49841 whole entry): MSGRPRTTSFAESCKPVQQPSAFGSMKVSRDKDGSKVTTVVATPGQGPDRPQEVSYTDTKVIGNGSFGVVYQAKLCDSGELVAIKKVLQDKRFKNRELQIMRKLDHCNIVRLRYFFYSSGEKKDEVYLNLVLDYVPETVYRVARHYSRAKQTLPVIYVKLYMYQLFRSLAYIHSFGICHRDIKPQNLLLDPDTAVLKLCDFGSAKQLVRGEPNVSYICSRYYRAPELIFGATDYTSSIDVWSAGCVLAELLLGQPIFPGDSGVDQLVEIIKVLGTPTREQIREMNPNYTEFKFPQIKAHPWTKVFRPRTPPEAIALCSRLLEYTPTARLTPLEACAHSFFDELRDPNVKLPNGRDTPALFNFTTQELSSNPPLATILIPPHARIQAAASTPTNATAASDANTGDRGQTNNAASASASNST
Sequence of GSK3 (P49841 whole entry): as above

Regarding `Nc1nc(NC2CCCCC2)sc1C(=O)c1ccccc1` [Compound 19, (4-Amino-2-(cyclohexylamino)thiazol-5-yl)(phenyl)methanone], in assay [1], the Ki came to 250 ± 30 nM and the mechanism of inhibition entry is on record as “ATP-competitive”. In addition, in assay [2], the IC50 was 190 nM and 200 nM; the “fold less active than 8 against TbGSK3” value was “sixfold”. In assay [3], this compound gave an IC50 of 2 nM.

On to `Nc1nc(Nc2ccccc2)sc1C(=O)c1c(F)cccc1F` [Compound 14, (4-Amino-2-(phenylamino)thiazol-5-yl)(2,6-difluorophenyl)methanone], for which, in assay [1], the Ki came out at 50 ± 10 nM and the mechanism of inhibition result is listed as “ATP-competitive”. This compound had an IC50 in assay [2] of 20 nM. Besides, the IC50 in assay [3] is 5 nM.

For `COc1cccc(OC)c1C(=O)c1sc(Nc2ccccc2)nc1N` [Compound 15, (4-Amino-2-(phenylamino)thiazol-5-yl)(2,6-dimethoxyphenyl)methanone], the IC50 in assay [2] stood at 400 nM; in assay [3] it was 2000 nM. The “fold less active than 14 against TbGSK3” value in assay [2] (compared with compound 14) is “over 10 fold”.

With `Cc1ccc(Nc2nc(N)c(C(=O)c3ccccc3)s2)cc1C` [Compound 18, (4-Amino-2-((3,4-dimethylphenyl)amino)thiazol-5-yl)(phenyl)methanone], the IC50 in assay [2] was 60 nM; in assay [3], 2 nM.

Take `Nc1nc(NCCc2ccccc2)sc1C(=O)c1ccccc1` [Compound 21, (4-Amino-2-(phenethylamino)thiazol-5-yl)(phenyl)methanone]: the results for the IC50 in assay [2] and in assay [3] were 500 nM and 3 nM, respectively.

On to `Nc1nc(Nc2ccccc2)sc1C(=O)c1cccc(Br)c1` [Compound 16, (4-Amino-2-(phenylamino)thiazol-5-yl)(3-bromophenyl)methanone], for which the IC50 in assay [2] came out at 100 nM; in assay [3] it was 5 nM.

Regarding `CC(C)(C)C(=O)c1sc(NC2CCCCC2)nc1N` [Compound 22, 1-(4-Amino-2-(cyclohexylamino)thiazol-5-yl)-2,2-dimethylpropan-1-one], the inhibition at 10 µM in assay [4] is more than 70%. Besides, the “selectivity over the human MRC5 cell line” value in assay [5] is more than 150 fold. Also, the inhibition at 10 µM in assay [6] is more than 70%. Further, in assay [2], 12000 nM corresponded to half-maximal inhibition (IC50) and the “fold less active than 8 against TbGSK3” value is approximately 300 fold. For the same compound, in assay [7], the “kinases of the panel inhibited at the >90 % level” value is listed as “did not inhibit any kinase at the >90 % level”.

Regarding `Nc1nc(NCC2CCCCC2)sc1C(=O)c1ccccc1` [Compound 20, (4-Amino-2-((cyclohexylmethyl)amino)thiazol-5-yl)(phenyl)methanone], the figures for the IC50 in assay [2] and in assay [3] were 700 nM and 20 nM, respectively.

`Cc1cccc(C)c1Nc1nc(N)c(C(=O)c2ccccc2)s1` [Compound 17, (4-Amino-2-((2,6-dimethylphenyl)amino)thiazol-5-yl)(phenyl)methanone]: in assay [2], the half-inhibitory concentration (IC50) turned out to be 200 nM and the “fold less active than 8 against TbGSK3” value is listed as “approximately 10 fold”. The IC50 in assay [3] is 200 nM.
